From ChEMBL document CHEMBL1139376, “Synthesis and biological activity of human neuropeptide S analogues modified in position 5: identification of potent and pure neuropeptide S receptor antagonists” (J Med Chem, 2009) come the findings set out here.

Experiment [1] has as its target T1, Neuropeptide S receptor (Mus musculus) (UniProt Q8BZP8).
T1 sequence (whole entry): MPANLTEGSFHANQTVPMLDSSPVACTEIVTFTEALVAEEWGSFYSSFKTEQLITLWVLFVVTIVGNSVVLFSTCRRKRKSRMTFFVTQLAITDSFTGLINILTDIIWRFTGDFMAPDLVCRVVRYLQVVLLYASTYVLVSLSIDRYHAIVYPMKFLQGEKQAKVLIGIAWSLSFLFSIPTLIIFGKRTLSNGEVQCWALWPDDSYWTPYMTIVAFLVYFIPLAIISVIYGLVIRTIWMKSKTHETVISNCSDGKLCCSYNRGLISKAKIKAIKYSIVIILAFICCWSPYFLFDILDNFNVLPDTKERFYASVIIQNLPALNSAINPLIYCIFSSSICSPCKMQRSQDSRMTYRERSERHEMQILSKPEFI
Put plainly: Agonist activity at mouse NPSR expressed in HEK293 cells upto 10 uM by calcium mobilization assay. In kind it is functional, cell-based. The method in brief: (§1)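 HEK293 cells stably expressing mouse NPSR were grown in DMEM with 10% FBS, 2 mM glutamine and hygromycin. They were plated on poly-D-lysine wells and, the next day, loaded for 30 min at 37 °C with 3 μM Fluo-4 AM, 2.5 mM probenecid and 0.01% pluronic acid. Fluorescence was read at about 22 °C in HBSS with 20 mM HEPES, probenecid and 500 μM Brilliant Black. The response was the peak fluorescence change as % of baseline, from at least 4 experiments run in duplicate.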

Experiment [2] concerns the target T2, Neuropeptide S receptor (Mus musculus, UniProt Q8BZP8).
T2 sequence (Q8BZP8 whole entry): T1 sequence (whole entry)
Put plainly: Agonist activity at mouse NPSR expressed in HEK293 cells by calcium mobilization assay. In kind it is functional, cell-based. Summed up: as §1

The test system of experiment [3] is Mus musculus. Put plainly: Effect on locomotor activity in […] Swiss mouse assessed as number of rearings dosed at 1 nmol, icv befor 5 mins observed for 60 mins. In kind it is functional, organism-based. Summed up:
(§2)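 Male Swiss mice (2 months, 25–30 g) received peptide i.c.v. at 0.01–1 nmole in 2 μl into the left ventricle under light ether anaesthesia, 5 min before testing. Each mouse was used once, in the light phase, with no food during testing. Activity was tracked for 60 min in 40 × 40 cm cages. Video recorded distance and immobility time, and an infrared beam array counted rearings. There were 4 experiments with 4 mice/group.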

The test system of experiment [4] is Mus musculus. Briefly: Effect on locomotor activity in […] Swiss mouse assessed as increase in cumulative distance traveled dosed at 1 nmol, icv before 5 mins observed for 60 mins. In kind it is functional, organism-based. The method in brief: as §2
The subject of experiment [5] is Mus musculus. Briefly: Effect on locomotor activity in […] Swiss mouse assessed as immobility time at 1 nmol, icv befor 5 mins observed for 60 mins. In kind it is functional, organism-based. Summed up: as §2
Experiment [6] relates to Mus musculus. Put plainly: Effect on locomotor activity in […] Swiss mouse assessed as decrease in immobility time at 0.1 nmol, icv before 5 mins observed for 60 mins.
The test system of experiment [7] is Mus musculus. Briefly: Effect on locomotor activity in […] Swiss mouse assessed as increase in number of rearings dosed at 0.1 nmol, icv before 5 mins observed for 60 mins. In kind it is functional, organism-based. The method in brief:
as §2

For experiment [8], the system named is Mus musculus. Briefly: Effect on locomotor activity in […] Swiss mouse assessed as increase in cumulative distance traveled dosed at 0.1 nmol, icv before 5 mins observed for 60 mins. In kind it is functional, organism-based. Summed up: as §2
Experiment [9] has as its target T1, Neuropeptide S receptor (Mus musculus). Put plainly: Agonist activity at mouse NPSR expressed in HEK293 cells by calcium mobilization assay relative to basal level. In kind it is functional, cell-based. The method in brief:
as §1

Activity calls are given as the source filed them. The rule behind the calls is not given here. Where a SMILES comes first, the peptide text is derived from it. [ ]: non-standard residue; d: D form. The star is where a group is joined. Bn = c1ccc(C*)cc1; Acm = CC(=O)NC*; tBu = CC(C)(C)*

Take `CSCC[C@H](NC(=O)CNC(=O)[C@@H](NC(=O)CNC(=O)[C@@H](NC(=O)[C@@H](CSCNC(C)=O)NC(=O)[C@H](CC(N)=O)NC(=O)[C@H](CCCNC(=N)N)NC(=O)[C@H](Cc1ccccc1)NC(=O)[C@@H](N)CO)C(C)C)[C@@H](C)O)C(=O)N[C@@H](CCCCN)C(=O)N[C@@H](CCCCN)C(=O)N[C@H](C(=O)N[C@@H](CO)C(=O)N[C@@H](Cc1ccccc1)C(=O)N[C@@H](CCC(N)=O)C(=O)N[C@@H](CCCNC(=N)N)C(=O)N[C@@H](C)C(=O)N[C@@H](CCCCN)C(=O)N[C@@H](CO)C(=O)O)[C@@H](C)O` (H-SFRN[dC](Acm)VGTGMKKTSFQRAKS-OH): the outcome in experiment [1] was inactive. On the same count and under the same terms, then `CSCC[C@H](NC(=O)CNC(=O)[C@@H](NC(=O)CNC(=O)[C@@H](NC(=O)[C@@H](CSCc1ccccc1)NC(=O)[C@H](CC(N)=O)NC(=O)[C@H](CCCNC(=N)N)NC(=O)[C@H](Cc1ccccc1)NC(=O)[C@@H](N)CO)C(C)C)[C@@H](C)O)C(=O)N[C@@H](CCCCN)C(=O)N[C@@H](CCCCN)C(=O)N[C@H](C(=O)N[C@@H](CO)C(=O)N[C@@H](Cc1ccccc1)C(=O)N[C@@H](CCC(N)=O)C(=O)N[C@@H](CCCNC(=N)N)C(=O)N[C@@H](C)C(=O)N[C@@H](CCCCN)C(=O)N[C@@H](CO)C(=O)O)[C@@H](C)O` (H-SFRN[dC](Bn)VGTGMKKTSFQRAKS-OH), with “inactive”; and `CSCC[C@H](NC(=O)CNC(=O)[C@@H](NC(=O)CNC(=O)[C@@H](NC(=O)[C@@H](CSC(C)(C)C)NC(=O)[C@H](CC(N)=O)NC(=O)[C@H](CCCNC(=N)N)NC(=O)[C@H](Cc1ccccc1)NC(=O)[C@@H](N)CO)C(C)C)[C@@H](C)O)C(=O)N[C@@H](CCCCN)C(=O)N[C@@H](CCCCN)C(=O)N[C@H](C(=O)N[C@@H](CO)C(=O)N[C@@H](Cc1ccccc1)C(=O)N[C@@H](CCC(N)=O)C(=O)N[C@@H](CCCNC(=N)N)C(=O)N[C@@H](C)C(=O)N[C@@H](CCCCN)C(=O)N[C@@H](CO)C(=O)O)[C@@H](C)O` (H-SFRN[dC](tBu)VGTGMKKTSFQRAKS-OH), with “inactive”. Same read-out and setting: then `CSCC[C@H](NC(=O)CNC(=O)[C@@H](NC(=O)CNC(=O)[C@@H](NC(=O)[C@@H](Cc1ccccc1)NC(=O)[C@H](CC(N)=O)NC(=O)[C@H](CCCNC(=N)N)NC(=O)[C@H](Cc1ccccc1)NC(=O)[C@@H](N)CO)C(C)C)[C@@H](C)O)C(=O)N[C@@H](CCCCN)C(=O)N[C@@H](CCCCN)C(=O)N[C@H](C(=O)N[C@@H](CO)C(=O)N[C@@H](Cc1ccccc1)C(=O)N[C@@H](CCC(N)=O)C(=O)N[C@@H](CCCNC(=N)N)C(=O)N[C@@H](C)C(=O)N[C@@H](CCCCN)C(=O)N[C@@H](CO)C(=O)O)[C@@H](C)O` (H-SFRN[dF]VGTGMKKTSFQRAKS-OH), with “inactive”. Regarding `CSCC[C@H](NC(=O)CNC(=O)[C@@H](NC(=O)CNC(=O)[C@@H](NC(=O)[C@@H](CC(C)C)NC(=O)[C@H](CC(N)=O)NC(=O)[C@H](CCCNC(=N)N)NC(=O)[C@H](Cc1ccccc1)NC(=O)[C@@H](N)CO)C(C)C)[C@@H](C)O)C(=O)N[C@@H](CCCCN)C(=O)N[C@@H](CCCCN)C(=O)N[C@H](C(=O)N[C@@H](CO)C(=O)N[C@@H](Cc1ccccc1)C(=O)N[C@@H](CCC(N)=O)C(=O)N[C@@H](CCCNC(=N)N)C(=O)N[C@@H](C)C(=O)N[C@@H](CCCCN)C(=O)N[C@@H](CO)C(=O)O)[C@@H](C)O` (H-SFRN[dL]VGTGMKKTSFQRAKS-OH), the EC50 in experiment [2] was 89.1 nM. Take `CSCC[C@H](NC(=O)CNC(=O)[C@@H](NC(=O)CNC(=O)[C@@H](NC(=O)[C@@H](CCSC)NC(=O)[C@H](CC(N)=O)NC(=O)[C@H](CCCNC(=N)N)NC(=O)[C@H](Cc1ccccc1)NC(=O)[C@@H](N)CO)C(C)C)[C@@H](C)O)C(=O)N[C@@H](CCCCN)C(=O)N[C@@H](CCCCN)C(=O)N[C@H](C(=O)N[C@@H](CO)C(=O)N[C@@H](Cc1ccccc1)C(=O)N[C@@H](CCC(N)=O)C(=O)N[C@@H](CCCNC(=N)N)C(=O)N[C@@H](C)C(=O)N[C@@H](CCCCN)C(=O)N[C@@H](CO)C(=O)O)[C@@H](C)O` (H-SFRN[dM]VGTGMKKTSFQRAKS-OH): the result in [1] was inactive. As to `CSCC[C@H](NC(=O)CNC(=O)[C@@H](NC(=O)CNC(=O)[C@@H](NC(=O)[C@H](NC(=O)[C@H](CC(N)=O)NC(=O)[C@H](CCCNC(=N)N)NC(=O)[C@H](Cc1ccccc1)NC(=O)[C@@H](N)CO)C(C)C)C(C)C)[C@@H](C)O)C(=O)N[C@@H](CCCCN)C(=O)N[C@@H](CCCCN)C(=O)N[C@H](C(=O)N[C@@H](CO)C(=O)N[C@@H](Cc1ccccc1)C(=O)N[C@@H](CCC(N)=O)C(=O)N[C@@H](CCCNC(=N)N)C(=O)N[C@@H](C)C(=O)N[C@@H](CCCCN)C(=O)N[C@@H](CO)C(=O)O)[C@@H](C)O` (H-SFRN[dV]VGTGMKKTSFQRAKS-OH), the result in experiment [3], in experiment [4] and in [5] was Active. For the same compound, the result in experiment [1] was inactive. With `CSCC[C@H](NC(=O)CNC(=O)[C@@H](NC(=O)CNC(=O)[C@@H](NC(=O)[C@@H](Cc1c[nH]c2ccccc12)NC(=O)[C@H](CC(N)=O)NC(=O)[C@H](CCCNC(=N)N)NC(=O)[C@H](Cc1ccccc1)NC(=O)[C@@H](N)CO)C(C)C)[C@@H](C)O)C(=O)N[C@@H](CCCCN)C(=O)N[C@@H](CCCCN)C(=O)N[C@H](C(=O)N[C@@H](CO)C(=O)N[C@@H](Cc1ccccc1)C(=O)N[C@@H](CCC(N)=O)C(=O)N[C@@H](CCCNC(=N)N)C(=O)N[C@@H](C)C(=O)N[C@@H](CCCCN)C(=O)N[C@@H](CO)C(=O)O)[C@@H](C)O` (H-SFRN[dW]VGTGMKKTSFQRAKS-OH), the result in experiment [1] was inactive. For “H-SFRNGVGTGMKKTSFQRAKS-OH [NEUROPEPTIDE S]”, the outcome in [6], in experiment [7] and in experiment [8] was Active. In addition, the EC50 in experiment [2] was 2.24 nM. As for H-SFRNWVGTGMKKTSFQRAKS-OH, the Emax in experiment [9] is 30%.
